Measurements reported in ChEMBL document CHEMBL1153560, “In vitro activities of doripenem and six comparator drugs against 423 aerobic and anaerobic bacterial isolates from infected diabetic foot wounds” (2008).
Values after ≈ are worked out from the molar mass of the structure shown.

Experiments:
Format in all cases: functional
Prevotella bivia = test: Antibacterial activity against Prevotella bivia isolated from patient with diabetic foot infection after 44 to 48 hrs by agar dilution method
Summary of the method: (§1)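 CLSI M11-A7 agar dilution: serial twofold drug dilutions made on the test day and added to molten agar. Spots of 10^5 CFU were applied by replicator, with drug-free control plates inoculated before and after each set. Incubation was 44 to 48 h at 37°C in an anaerobic chamber. MIC was the lowest concentration giving no growth or a marked change in growth versus controls.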

Clostridium cadaveris = test: Antibacterial activity against Clostridium cadaveris isolated from patient with diabetic foot infection after 44 to 48 hrs by agar dilution method; summary of the method: as §1
Lacrimispora sphenoides [1] = test: Antibacterial activity against Clostridium sphenoides isolated from patient with diabetic foot infection after 44 to 48 hrs by agar dilution method; summary of the method: as §1
Anaerococcus tetradius = test: Antibacterial activity against Anaerococcus tetradius isolated from patient with diabetic foot infection after 44 to 48 hrs by agar dilution method; summary of the method: as §1
Enterobacter cloacae = test: Antibacterial activity against Enterobacter cloacae isolated from patient with diabetic foot infection assessed as percent resistant isolates after 18 to 24 hrs by broth microdilution method
Summary of the method: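 Aerobes subcultured on Trypticase soy blood agar, then broth microdilution in cation-adjusted Mueller-Hinton broth. Trays prepared in-house with twofold dilutions and stored at −70°C. Overnight colonies suspended to about 5 × 10^5 CFU/ml final. Read after 18 to 24 h at 37°C. QC strains included S. aureus ATCC 29213 and E. coli ATCC 25922.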

[2] = system: Corynebacterium urealyticum; test: Antibacterial activity against Corynebacterium urealyticum isolated from patient with diabetic foot infection assessed as percent resistant isolates after 48 hrs by broth microdilution method
Summary of the method: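 Isolates subcultured on Trypticase soy blood agar. Broth microdilution in cation-adjusted Mueller-Hinton broth with lysed horse blood, using in-house twofold dilution trays stored at −70°C. Inoculum from overnight colonies at about 5 × 10^5 CFU/ml final. Read after 18 to 24 h at 37°C, up to 48 h for some Corynebacterium strains.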

[3] = system: Staphylococcus haemolyticus; test: Antibacterial activity against Staphylococcus haemolyticus isolated from patient with diabetic foot infection after 18 to 24 hrs by broth microdilution method
Streptococcus pyogenes = test: Antibacterial activity against Streptococcus pyogenes isolated from patient with diabetic foot infection after 18 to 24 hrs by broth microdilution method
Summary of the method: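 Streptococcal isolates were subcultured on Trypticase soy blood agar. Broth microdilution used cation-adjusted Mueller-Hinton broth with lysed horse blood, in in-house trays of serial twofold drug dilutions stored at −70°C. Overnight colonies were suspended to a final inoculum of approximately 5 × 10^5 CFU/ml. MIC was read after 18 to 24 h incubation at 37°C.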

Bacteroides caccae [4] = test: Antibacterial activity against Bacteroides caccae isolated from patient with diabetic foot infection after 44 to 48 hrs by agar dilution method; summary of the method: as §1
Bacteroides ovatus = test: Antibacterial activity against Bacteroides ovatus isolated from patient with diabetic foot infection after 44 to 48 hrs by agar dilution method; summary of the method: as §1
[5] = system: Streptococcus dysgalactiae subsp. equisimilis; test: Antibacterial activity against Streptococcus dysgalactiae subsp. equisimilis isolated from patient with diabetic foot infection assessed as percent resistant isolates after 18 to 24 hrs by broth microdilution method
Summary of the method: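 Streptococci subcultured on Trypticase soy blood agar and tested by broth microdilution in cation-adjusted Mueller-Hinton broth with lysed horse blood. In-house twofold dilution trays stored at −70°C. About 5 × 10^5 CFU/ml final inoculum from overnight colonies. Read after 18 to 24 h at 37°C.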

Bacteroides caccae [6] = test: Antibacterial activity against Bacteroides caccae isolated from patient with diabetic foot infection assessed as percent resistant isolates after 44 to 48 hrs by agar dilution method
Summary of the method: (§2)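 Agar dilution per CLSI M11-A7. Twofold drug dilutions made on the test day and added to molten agar. Replicator-applied inoculum of 10^5 CFU/spot. Drug-free control plates inoculated before and after each drug set. Incubation at 37°C for 44 to 48 h, anaerobic chamber. MIC taken as the lowest concentration giving no growth or a marked change in growth versus controls.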

Bacteroides stercoris = test: Antibacterial activity against Bacteroides stercoris isolated from patient with diabetic foot infection assessed as percent resistant isolates after 44 to 48 hrs by agar dilution method; summary of the method: as §2
Parabacteroides merdae = test: Antibacterial activity against Parabacteroides merdae isolated from patient with diabetic foot infection after 44 to 48 hrs by agar dilution method; summary of the method: as §1
Phocaeicola vulgatus = test: Antibacterial activity against Bacteroides vulgatus isolated from patient with diabetic foot infection assessed as percent resistant isolates after 44 to 48 hrs by agar dilution method; summary of the method: as §2
[7] = system: Parabacteroides distasonis; test: Antibacterial activity against Parabacteroides distasonis isolated from patient with diabetic foot infection assessed as percent resistant isolates after 44 to 48 hrs by agar dilution method; summary of the method: as §2
[8] = system: Anaerocolumna aminovalerica; test: Antibacterial activity against Clostridium aminovalericum isolated from patient with diabetic foot infection assessed as percent resistant isolates after 44 to 48 hrs by agar dilution method; summary of the method: as §2
Proteus vulgaris = test: Antibacterial activity against Proteus vulgaris isolated from patient with diabetic foot infection after 18 to 24 hrs by broth microdilution method
Summary of the method: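 Isolates were subcultured on Trypticase soy blood agar and tested by broth microdilution in cation-adjusted Mueller-Hinton broth. In-house trays of twofold drug dilutions were stored at −70°C. Overnight colonies gave a final inoculum of about 5 × 10^5 CFU/ml. Plates were read after 18 to 24 h at 37°C.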

[9] = system: Corynebacterium aurimucosum; test: Antibacterial activity against Corynebacterium aurimucosum isolated from patient with diabetic foot infection after 48 hrs by broth microdilution method
Summary of the method: (§3)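 Isolates were subcultured on Trypticase soy blood agar. Broth microdilution used cation-adjusted Mueller-Hinton broth with lysed horse blood, in-house trays of twofold drug dilutions stored at −70°C. Colonies from overnight growth gave a final inoculum of about 5 × 10^5 CFU/ml. Trays were read after 18 to 24 h at 37°C, up to 48 h for some strains.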

Corynebacterium jeikeium = test: Antibacterial activity against Corynebacterium jeikeium isolated from patient with diabetic foot infection after 48 hrs by broth microdilution method; summary of the method: as §3
[10] = system: Corynebacterium minutissimum; test: Antibacterial activity against Corynebacterium minutissimum isolated from patient with diabetic foot infection after 48 hrs by broth microdilution method; summary of the method: as §3
Corynebacterium striatum = test: Antibacterial activity against Corynebacterium striatum isolated from patient with diabetic foot infection after 48 hrs by broth microdilution method; summary of the method: as §3
Lacrimispora sphenoides [11] = test: Antibacterial activity against Clostridium sphenoides isolated from patient with diabetic foot infection assessed as percent resistant isolates after 44 to 48 hrs by agar dilution method; summary of the method: as §2
Cutibacterium acnes = test: Antibacterial activity against Propionibacterium acnes isolated from patient with diabetic foot infection assessed as percent resistant isolates after 44 to 48 hrs by agar dilution method; summary of the method: as §2
[12] = system: Peptoniphilus asaccharolyticus; test: Antibacterial activity against Peptoniphilus asaccharolyticus isolated from patient with diabetic foot infection assessed as percent resistant isolates after 44 to 48 hrs by agar dilution method; summary of the method: as §2
Anaerococcus vaginalis = test: Antibacterial activity against Anaerococcus vaginalis isolated from patient with diabetic foot infection assessed as percent resistant isolates after 44 to 48 hrs by agar dilution method; summary of the method: as §2

SMILES: C[C@@H](O)[C@H]1C(=O)N2C(C(=O)O)=C(S[C@@H]3CN[C@H](C(=O)N(C)C)C3)[C@H](C)[C@H]12 [MEROPENEM]
- MIC50 (Prevotella bivia): 0.06 µg/mL (≈ 0.156 µM)
- MIC90 (Prevotella bivia): 0.125 µg/mL (≈ 0.326 µM)
- MIC50 (Clostridium cadaveris): 0.06 µg/mL (≈ 0.156 µM)
- MIC90 (Clostridium cadaveris): 1 µg/mL (≈ 2.61 µM)
- MIC50 (Lacrimispora sphenoides [1]): 0.06 µg/mL (≈ 0.156 µM)
- MIC90 (Lacrimispora sphenoides [1]): 1 µg/mL (≈ 2.61 µM)
- MIC50 (Anaerococcus tetradius): 0.03 µg/mL (≈ 0.0782 µM)
- MIC90 (Anaerococcus tetradius): 0.125 µg/mL (≈ 0.326 µM)
- Activity (Enterobacter cloacae): 0%
- Activity [2]: 20%
- MIC50 [3]: 1 µg/mL (≈ 2.61 µM)
- MIC90 [3]: 32 µg/mL (≈ 83.4 µM)
- MIC50 (Streptococcus pyogenes): ≤ 0.015 µg/mL
- MIC90 (Streptococcus pyogenes): ≤ 0.015 µg/mL
- MIC50 (Bacteroides caccae [4]): 0.25 µg/mL (≈ 0.652 µM)
- MIC90 (Bacteroides caccae [4]): 1 µg/mL (≈ 2.61 µM)
- MIC50 (Bacteroides ovatus): 0.25 µg/mL (≈ 0.652 µM)
- MIC90 (Bacteroides ovatus): 1 µg/mL (≈ 2.61 µM)
- Activity [5]: 0%
- Activity (Bacteroides caccae [6]): 0%
- Activity (Bacteroides stercoris): 0%
- MIC50 (Parabacteroides merdae): 0.25 µg/mL (≈ 0.652 µM)
- MIC90 (Parabacteroides merdae): 1 µg/mL (≈ 2.61 µM)
- Activity (Phocaeicola vulgatus): 0%
- Activity [7]: 0%
- Activity [8]: 0%
- MIC50 (Proteus vulgaris): 0.06 µg/mL (≈ 0.156 µM)
- MIC90 (Proteus vulgaris): 0.125 µg/mL (≈ 0.326 µM)
- MIC50 [9]: 1 µg/mL (≈ 2.61 µM)
- MIC90 [9]: 16 µg/mL (≈ 41.7 µM)
- MIC50 (Corynebacterium jeikeium): 1 µg/mL (≈ 2.61 µM)
- MIC90 (Corynebacterium jeikeium): 16 µg/mL (≈ 41.7 µM)
- MIC50 [10]: 1 µg/mL (≈ 2.61 µM)
- MIC90 [10]: 16 µg/mL (≈ 41.7 µM)
- MIC50 (Corynebacterium striatum): 0.125 µg/mL (≈ 0.326 µM)
- MIC90 (Corynebacterium striatum): 0.25 µg/mL (≈ 0.652 µM)
- Activity (Lacrimispora sphenoides [11]): 0%
- Activity (Cutibacterium acnes): 0%
- Activity [12]: 0%
- Activity (Anaerococcus vaginalis): 0%
